Reference: PubChem BioAssay
The source made the active and inactive calls.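 The calls were made as follows, unless noted: active = viability at or under a set limit in both replicates, limit being median viability minus 3 SD (cut at about 48% in these data, passing the limit was not always enough); inconclusive = at or under the limit in just one replicate; inactive = at or above the limit in both replicates.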

Legend:
[1] = reducers of endogenous Her2 protein level, primary screen, SKBR3 breast tumor cells, AlphaScreen, ATP viability (AID 461;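 active = Her2 level under about 52% in both replicate screens, with viability over 70% of control, limit read from the data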;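 as to Her2 level: lower value means less Her2 protein in the cells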;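 as to viability: percent of carrier control wells set as 100% viability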); settings: 18-24 h, measured here: SKBR3 viability, ATP luminescence, at 10 µM
[2] = biological target: Receptor tyrosine-protein kinase erbB-2 (Homo sapiens) (UniProt P04626); assay: as above; settings: 18-24 h, at 10 µM, stronger effect = lower value
Chain of Receptor tyrosine-protein kinase erbB-2 (Homo sapiens) (P04626 whole entry, looked up): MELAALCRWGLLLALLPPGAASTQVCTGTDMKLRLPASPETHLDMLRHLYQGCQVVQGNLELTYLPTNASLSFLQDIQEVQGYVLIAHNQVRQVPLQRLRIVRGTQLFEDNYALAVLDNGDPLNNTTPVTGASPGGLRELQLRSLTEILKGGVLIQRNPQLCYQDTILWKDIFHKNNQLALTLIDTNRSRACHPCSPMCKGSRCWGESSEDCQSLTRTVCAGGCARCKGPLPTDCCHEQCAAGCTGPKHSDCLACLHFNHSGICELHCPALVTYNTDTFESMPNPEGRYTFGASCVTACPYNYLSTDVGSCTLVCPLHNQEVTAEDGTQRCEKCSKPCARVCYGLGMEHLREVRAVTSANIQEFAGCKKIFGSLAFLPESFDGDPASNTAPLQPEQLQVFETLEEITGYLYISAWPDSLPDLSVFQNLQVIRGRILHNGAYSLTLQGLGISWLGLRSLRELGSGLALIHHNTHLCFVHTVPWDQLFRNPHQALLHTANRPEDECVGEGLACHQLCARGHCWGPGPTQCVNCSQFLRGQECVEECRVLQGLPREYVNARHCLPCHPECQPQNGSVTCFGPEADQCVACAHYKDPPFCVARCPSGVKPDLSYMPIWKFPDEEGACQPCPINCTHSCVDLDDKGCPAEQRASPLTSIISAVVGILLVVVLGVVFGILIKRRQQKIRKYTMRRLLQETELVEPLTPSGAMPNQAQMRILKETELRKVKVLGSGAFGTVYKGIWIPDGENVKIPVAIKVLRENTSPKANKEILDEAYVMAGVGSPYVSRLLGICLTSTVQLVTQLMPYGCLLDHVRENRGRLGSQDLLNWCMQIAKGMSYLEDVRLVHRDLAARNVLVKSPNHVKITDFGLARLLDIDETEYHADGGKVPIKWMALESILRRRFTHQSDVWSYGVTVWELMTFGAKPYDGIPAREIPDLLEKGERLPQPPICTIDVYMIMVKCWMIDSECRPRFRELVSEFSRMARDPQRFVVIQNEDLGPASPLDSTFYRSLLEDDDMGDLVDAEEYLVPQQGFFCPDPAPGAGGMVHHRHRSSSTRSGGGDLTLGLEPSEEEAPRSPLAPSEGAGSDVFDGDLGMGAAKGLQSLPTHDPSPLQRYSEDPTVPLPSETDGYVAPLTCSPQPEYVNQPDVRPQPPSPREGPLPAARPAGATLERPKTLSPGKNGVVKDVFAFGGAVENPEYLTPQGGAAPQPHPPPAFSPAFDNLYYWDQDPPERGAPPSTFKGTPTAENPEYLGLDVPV

[3] = SK-BR-3 cell growth inhibitors, pilot screen, 24 h, human (AID 572;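 active = viability at or below 10% of carrier control in both of two separate runs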;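 also: compound exposure lasted between 18 and 24 h rather than exactly 24 h; 100% = carrier-treated control wells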); settings: SK-BR-3 viability, CellTiter-Glo luminescence, at 10 µM, stronger effect = lower value
[4] = HUVEC growth inhibition – cell-based, human, primary screen (AID 575;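 active = viability at or below 30% in both replicate assays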;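 also: 100% = median of untreated cell wells with 0.1% DMSO on each plate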); settings: HUVEC proliferation, CellTiter-Glo luminescence, 72 h; at 10 µM; stronger effect = lower value
In short: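 System: primary human umbilical vein endothelial cells; Quantity: 1250 endothelial cells in each well; Buffer or medium: supplemented EBM, 2% fetal bovine serum; Doses: one dose, 10 µM final, 0.1% DMSO; Incubation: 72 h compound incubation; Technique: ATP-based CellTiter-Glo luminescent read; Evaluation: percent of median DMSO-control luminescence; Controls: vehicle and MePR control wells.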

[5] = growth inhibitors of H69AR lung tumor, primary screen, human, duplicate replicates (AID 580); settings: H69AR lung tumor cells viability, ATP luminescence, 72 h; at 10 µM; stronger effect = lower value;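 also: 100% = mean luminescence of untreated wells and 0% = no signal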
[6] = reversal of MRP1-mediated doxorubicin resistance, pilot screen, H69AR cells, doxorubicin co-treatment (AID 601;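 active = viability loss from added drug above about 55%, and viability with drug at most 40%, in both replicates, limit read from the data, passing the limit was not always enough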); settings: CellTiter-Glo, 72 h, at 10 µM; for differential viability (reversal): stronger effect = higher value
[7] = 384-well plate pilot, post-Golgi transport modulator project, inhibition of yeast transport mutant growth (AID 636; in the data active = inhibition above about 31%); settings: absorbance 615 nm, about 18 h, stronger effect = higher value
[8] = growth suppression of yeast trafficking mutant, preliminary HTS, modulators of trafficking downstream of Golgi apparatus project, 1536-format plate, OD 615 nm (AID 637; in the data active = inhibition above about 30%); settings: yeast transport mutant growth, absorbance 615 nm, 18 h; stronger effect = higher value
[9] = H69AR cells + 2 uM doxorubicin, measured here: viability with 2 uM doxorubicin, stronger effect = lower value
[10] = H69AR cells, compound alone cytotoxicity

| Structure (SMILES) | viability [1] | Her2 level [2] | viability [3] | viability [4] | viability [5] | differential viability (reversal) ([6]; H69AR cells + 2 uM doxorubicin) | viability [6, 9] | viability [6, 10] | inhibition [7] | inhibition [8] |
| --- | --- | --- | --- | --- | --- | --- | --- | --- | --- | --- |
| COc1ccc(C(c2nnnn2C2CCCC2)N2CCN(C3CCCC3)CC2)cc1OC (stereo not given) | 89.5% | 84% (inactive) | 89.5% (inactive) | 84.7% (inactive) | 106% (inactive) | 28.3% (inactive) | 77.7% | 106% | -7.26% (inactive) | -2.22% (inactive) |
| O=C(O)C1CC=CCC1C(=O)Nc1cc(Cl)ccc1Cl (stereo not given) | 86% | 100% (inactive) | 86% (inactive) | 81.2% (inactive) | 93.5% (inactive) | 8.81% (inactive) | 84.7% | 93.5% | 0% (inactive) | -0.82% (inactive) |
| COc1ccc(-c2nnc(SCC(=O)N3CCCCC3)o2)cc1OC | 104% | 104% (inactive) | 104% (inactive) | 88.7% (inactive) | 97.5% (inactive) | 5.33% (inactive) | 92.1% | 97.5% | -2.93% (inactive) | -5.9% (inactive) |
| CC(C)(C)C(=O)N=C1SC2CS(=O)(=O)CC2N1c1ccc2c(c1)OCO2 (stereo not given) | 88% | 110% (inactive) | 88% (inactive) | 104% (inactive) | 106% (inactive) | 10.5% (inactive) | 95.7% | 106% | 0.79% (inactive) | -7.82% (inactive) |
| COc1ccc(N2CCN(c3ccc(N)cc3C#N)CC2)cc1 | 103% | 88.5% (inactive) | 103% (inactive) | 78.2% (inactive) | 95% (inactive) | 2.29% (inactive) | 92.7% | 95% | -3.38% (inactive) | 0.32% (inactive) |
| CNC(=O)CN(C#N)c1nc(N(C)C)nc(N(C)C)n1 | 104% | 112% (inactive) | 104% (inactive) | 98.5% (inactive) | 92.8% (inactive) | 2.61% (inactive) | 90.2% | 92.8% | -4.93% (inactive) | -6.77% (inactive) |
| COC(=O)[C@H](C)NC(=O)Nc1cc(OC)ccc1OC | 121% | 81.5% (inactive) | 121% (inactive) | 61.1% (inactive) | 75.1% (inactive) | 25% (inactive) | 50.1% | 75.1% | -2.34% (inactive) | -0.48% (inactive) |
| COCCn1c(SCC(=O)Nc2nnc(C)s2)nnc1-c1ccncc1 | 110% | 94% (inactive) | 110% (inactive) | 101% (inactive) | 97.9% (inactive) | 11.8% (inactive) | 86.1% | 97.9% | -5.95% (inactive) | 7.83% (inactive) |
| C=CCN1C(=O)/C(=C2\SC(N3CCOCC3)=NC2=O)c2cc(Br)ccc21 | 82.5% | 84.5% (inactive) | 82.5% (inactive) | 86.1% (inactive) | 83.1% (inactive) | -4.46% (inactive) | 87.5% | 83.1% | -1.32% (inactive) | -2.55% (inactive) |
| CCCC(=O)OCCn1c(Br)nc2c1c(=O)[nH]c(=O)n2C | 98.5% | 86.5% (inactive) | 98.5% (inactive) | 89.4% (inactive) | 93.5% (inactive) | 5.21% (inactive) | 88.2% | 93.5% | -1.47% (inactive) | 1.45% (inactive) |
| O=C1CS/C(=N\C(=O)N2c3ccccc3Sc3ccccc32)N1 | 102% | 98.5% (inactive) | 102% (inactive) | 94% (inactive) | 105% (inactive) | 14.4% (inactive) | 90.2% | 105% | -7.07% (inactive) | 1.29% (inactive) |
| CCOCCCNCC(=O)N1CCN(S(=O)(=O)c2ccc(C)cc2)CC1 | 90% | 99.5% (inactive) | 90% (inactive) | 96.2% (inactive) | 101% (inactive) | 12% (inactive) | 89.4% | 101% | -6.18% (inactive) | -1.45% (inactive) |
| CC(C(=O)NC1CCCCCC1)N(c1ccccc1)S(C)(=O)=O (stereo not given) | 112% | 97.5% (inactive) | 112% (inactive) | 114% (inactive) | 109% (inactive) | 6.19% (inactive) | 103% | 109% | -2.24% (inactive) | 2.79% (inactive) |
| COc1ccccc1-c1nnc(SCc2ccccn2)n1C | 94% | 107% (inactive) | 94% (inactive) | 113% (inactive) | 80.6% (inactive) | -10.8% (inactive) | 91.4% | 80.6% | 7.53% (inactive) | 9.37% (inactive) |
| CC(=O)c1nnn(-c2nc(N3CCCC3)nc(N(c3ccccc3)c3ccccc3)n2)c1C | 87% | 76% (inactive) | 87% (inactive) | 97.8% (inactive) | 82.7% (inactive) | 5.7% (inactive) | 77% | 82.7% | -2.89% (inactive) | -3.45% (inactive) |
| COc1ccc(CC(=O)NC2CCN(CC(=O)Nc3ccc4c(c3)OCCO4)CC2)cc1OC | 97.5% | 132% (inactive) | 97.5% (inactive) | 88.2% (inactive) | 106% (inactive) | 17% (inactive) | 89.1% | 106% | -2.37% (inactive) | -5.33% (inactive) |
